Laboratory results as given in ChEMBL document CHEMBL4715736, “Identification of anticancer agents based on the thieno[2,3-b]pyridine and 1H-pyrazole molecular scaffolds” (2016).

Assays:
Format in all cases: functional
HOP-92 [1] = assay: Growth inhibition of human HOP-92 cells incubated for 48 hrs by sulforhodamine B assay
Outline: (§1)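 NCI60 panel at the NCI Developmental Therapeutics Program. Only compounds active in the 10 µM screen went to dose-response testing. GI50, the concentration giving 50% of maximal inhibition of proliferation, and TGI, the concentration giving total growth inhibition, were derived from the dose-response curves.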

MDA-MB-468 = assay: Growth inhibition of human MDA-MB-468 cells assessed as cell growth at 1 uM incubated for 48 hrs by sulforhodamine B assay relative to control; conditions: read-out: Activity
PC-3 = assay: Growth inhibition of human PC-3 cells incubated for 48 hrs by sulforhodamine B assay
Outline: (§2)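 NCI DTP 60-line human tumour panel. Dose-response curves were run only for ligands active in the initial 10 µM screen. GI50 (concentration giving 50% of maximal inhibition of proliferation) and TGI (concentration giving total growth inhibition) were derived from these curves.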

SF-539 [2] = assay: Growth inhibition of human SF-539 cells assessed as cell growth at 0.01 uM incubated for 48 hrs by sulforhodamine B assay relative to control; conditions: read-out: Activity
HCC 2998 [3] = assay: Growth inhibition of human HCC 2998 cells assessed as cell growth at 100 uM incubated for 48 hrs by sulforhodamine B assay relative to control; conditions: read-out: Activity
Outline: (§3)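 NCI Developmental Therapeutics Program NCI60 panel. Compounds that were active in the 10 µM one-dose screen went on to dose–response testing. Growth at each concentration is expressed relative to untreated control (100%). GI50 (concentration giving 50% of maximal inhibition of proliferation) and TGI (concentration giving total growth inhibition) were derived from the curves.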

SW-620 = assay: Growth inhibition of human SW-620 cells assessed as cell growth at 0.01 uM incubated for 48 hrs by sulforhodamine B assay relative to control; conditions: read-out: Activity
U-251 = assay: Growth inhibition of human U-251 cells assessed as cell growth at 0.01 uM incubated for 48 hrs by sulforhodamine B assay relative to control; conditions: read-out: Activity
KM12 = assay: Growth inhibition of human KM12 cells assessed as cell growth at 0.01 uM incubated for 48 hrs by sulforhodamine B assay relative to control; conditions: read-out: Activity
OVCAR-3 = assay: Growth inhibition of human OVCAR-3 cells assessed as cell growth at 100 uM incubated for 48 hrs by sulforhodamine B assay relative to control; conditions: read-out: Activity
CCRF-CEM [4] = assay: Growth inhibition of human CCRF-CEM cells assessed as cell growth at 1 uM incubated for 48 hrs by sulforhodamine B assay relative to control; conditions: read-out: Activity; outline: as §3
OVCAR-8 = assay: Growth inhibition of human OVCAR-8 cells incubated for 48 hrs by sulforhodamine B assay; conditions: for CC50: read-out: LC50 (the source's name); outline: as §2
BT-549 = assay: Growth inhibition of human BT-549 cells assessed as cell growth at 0.01 uM incubated for 48 hrs by sulforhodamine B assay relative to control; conditions: read-out: Activity
SNB-19 = assay: Growth inhibition of human SNB-19 cells assessed as cell growth at 1 uM incubated for 48 hrs by sulforhodamine B assay relative to control; conditions: read-out: Activity
UACC-257 = assay: Growth inhibition of human UACC-257 cells assessed as cell growth at 0.01 uM incubated for 48 hrs by sulforhodamine B assay relative to control; conditions: read-out: Activity
NCI/ADR-RES = assay: Growth inhibition of human NCI/ADR-RES cells assessed as cell growth at 1 uM incubated for 48 hrs by sulforhodamine B assay relative to control; conditions: read-out: Activity
K562 [5] = assay: Growth inhibition of human K562 cells assessed as cell growth at 1 uM incubated for 48 hrs by sulforhodamine B assay relative to control; conditions: read-out: Activity
UACC-62 = assay: Growth inhibition of human UACC-62 cells assessed as cell growth at 1 uM incubated for 48 hrs by sulforhodamine B assay relative to control; conditions: read-out: Activity
HCC 2998 [6] = assay: Growth inhibition of human HCC 2998 cells incubated for 48 hrs by sulforhodamine B assay; conditions: for CC50: read-out: LC50 (the source's name)
HOP-92 [7] = assay: Growth inhibition of human HOP-92 cells assessed as cell growth at 0.01 uM incubated for 48 hrs by sulforhodamine B assay relative to control; conditions: read-out: Activity
A549 = assay: Growth inhibition of human A549/ATCC cells assessed as cell growth at 100 uM incubated for 48 hrs by sulforhodamine B assay relative to control; conditions: read-out: Activity; outline: as §3
SN12C [8] = assay: Growth inhibition of human SN12C cells incubated for 48 hrs by sulforhodamine B assay; conditions: for CC50: read-out: LC50 (the source's name); outline: as §2
NCI-H23 = assay: Growth inhibition of human NCI-H23 cells assessed as cell growth at 0.01 uM incubated for 48 hrs by sulforhodamine B assay relative to control; conditions: read-out: Activity
SF-295 = assay: Growth inhibition of human SF-295 cells assessed as cell growth at 0.01 uM incubated for 48 hrs by sulforhodamine B assay relative to control; conditions: read-out: Activity
SK-MEL-28 = assay: Growth inhibition of human SK-MEL-28 cells assessed as cell growth at 0.01 uM incubated for 48 hrs by sulforhodamine B assay relative to control; conditions: read-out: Activity
Malme-3M = assay: Growth inhibition of human Malme-3M cells incubated for 48 hrs by sulforhodamine B assay; outline: as §1
CCRF-CEM [9] = assay: Growth inhibition of human CCRF-CEM cells assessed as cell growth at 100 uM incubated for 48 hrs by sulforhodamine B assay relative to control; conditions: read-out: Activity; outline: as §3
K562 [10] = assay: Growth inhibition of human K562 cells assessed as cell growth at 0.01 uM incubated for 48 hrs by sulforhodamine B assay relative to control; conditions: read-out: Activity
SF-539 [11] = assay: Growth inhibition of human SF-539 cells incubated for 48 hrs by sulforhodamine B assay; conditions: for CC50: read-out: LC50 (the source's name); outline: as §2
A498 = assay: Growth inhibition of human A498 cells assessed as cell growth at 0.01 uM incubated for 48 hrs by sulforhodamine B assay relative to control; conditions: read-out: Activity; outline: as §3
M14 = assay: Growth inhibition of human M14 cells incubated for 48 hrs by sulforhodamine B assay; outline: as §1
SN12C [12] = assay: Growth inhibition of human SN12C cells assessed as cell growth at 1 uM incubated for 48 hrs by sulforhodamine B assay relative to control; conditions: read-out: Activity
TK-10 = assay: Growth inhibition of human TK-10 cells assessed as cell growth at 1 uM incubated for 48 hrs by sulforhodamine B assay relative to control; conditions: read-out: Activity
UO-31 = assay: Growth inhibition of human UO-31 cells assessed as cell growth at 100 uM incubated for 48 hrs by sulforhodamine B assay relative to control; conditions: read-out: Activity
MCF7 = assay: Growth inhibition of human MCF7 cells incubated for 48 hrs by sulforhodamine B assay; conditions: for CC50: read-out: LC50 (the source's name); outline: as §1
T47D = assay: Growth inhibition of human T47D cells assessed as cell growth at 0.1 uM incubated for 48 hrs by sulforhodamine B assay relative to control; conditions: read-out: Activity

## CN1CCc2nc3sc(C(N)=O)c(N)c3c(-c3cccs3)c2C1
HOP-92 [1]
  GI50: 3.16 µM
  LC50 (concentration killing 50% of the starting cells): > 100 µM
  TGI: 9.16 µM
MDA-MB-468
  growth at 1 µM: 77%
PC-3
  GI50: 4.58 µM
  TGI: > 100 µM
PC-3; read-out: LC50 (the source's name)
  CC50: > 100 µM
SF-539 [2]
  growth at 0.01 µM: 102%
HCC 2998 [3]
  growth at 100 µM: -29%
SW-620
  growth at 0.01 µM: 105%
U-251
  growth at 0.01 µM: 99%
KM12
  growth at 0.01 µM: 103%
OVCAR-3
  growth at 100 µM: -8%
CCRF-CEM [4]
  growth at 1 µM: 104%
OVCAR-8
  GI50: 2.7 µM
  TGI: > 100 µM
  CC50: > 100 µM
BT-549
  growth at 0.01 µM: 114%
SNB-19
  growth at 1 µM: 104%
UACC-257
  growth at 0.01 µM: 97%
NCI/ADR-RES
  growth at 1 µM: 91%
K562 [5]
  growth at 1 µM: 96%
UACC-62
  growth at 1 µM: 93%
HCC 2998 [6]
  GI50: 3.54 µM
  TGI: 20.9 µM
  CC50: > 100 µM
HOP-92 [7]
  growth at 0.01 µM: 127%
A549
  growth at 100 µM: 9%
SN12C [8]
  GI50: 2.69 µM
  TGI: > 100 µM
  CC50: > 100 µM
NCI-H23
  growth at 0.01 µM: 97%
SF-295
  growth at 0.01 µM: 93%
SK-MEL-28
  growth at 0.01 µM: 106%
Malme-3M
  GI50: 5.06 µM
  LC50: > 100 µM
  TGI: 38.4 µM
CCRF-CEM [9]
  growth at 100 µM: 7%
K562 [10]
  growth at 0.01 µM: 96%
SF-539 [11]
  GI50: 2.35 µM
  TGI: 6.79 µM
  CC50: > 100 µM
A498
  growth at 0.01 µM: 97%
M14
  GI50: 4.19 µM
  LC50 (concentration killing 50% of cells): > 100 µM
  TGI: 19.4 µM
SN12C [12]
  growth at 1 µM: 80%
TK-10
  growth at 1 µM: 103%
UO-31
  growth at 100 µM: 6%
MCF7
  GI50: 4.1 µM
  TGI: > 100 µM
  CC50: > 100 µM
T47D
  growth at 0.1 µM: 94%

## CCc1ccccc1NC(=O)c1sc2nc3c(cc2c1N)C(=O)CCC3
HOP-92 [1]
  LC50 (concentration killing 50% of the starting cells): > 100 µM
  TGI: ≥ 100 µM
MDA-MB-468
  growth at 1 µM: -4%
SF-539 [2]
  growth at 0.01 µM: 92%
HCC 2998 [3]
  growth at 100 µM: 3%
SW-620
  growth at 0.01 µM: 96%
U-251
  growth at 0.01 µM: 96%
KM12
  growth at 0.01 µM: 100%
OVCAR-3
  growth at 100 µM: -36%
CCRF-CEM [4]
  growth at 1 µM: 8%
OVCAR-8
  GI50: 2.52 µM
  TGI: > 100 µM
  CC50: > 100 µM
BT-549
  growth at 0.01 µM: 104%
SNB-19
  growth at 1 µM: 45%
UACC-257
  growth at 0.01 µM: 93%
NCI/ADR-RES
  growth at 1 µM: 21%
K562 [5]
  growth at 1 µM: 22%
HCC 2998 [6]
  GI50: 1.43 µM
  TGI: > 100 µM
  CC50: > 100 µM
HOP-92 [7]
  growth at 0.01 µM: 87%
A549
  growth at 100 µM: 12%
SN12C [8]
  GI50: 0.676 µM
  TGI: > 100 µM
  CC50: > 100 µM
SF-295
  growth at 0.01 µM: 86%
SK-MEL-28
  growth at 0.01 µM: 88%
Malme-3M
  GI50: 26.2 µM
  LC50: > 100 µM
  TGI: ≥ 100 µM
CCRF-CEM [9]
  growth at 100 µM: 8%
K562 [10]
  growth at 0.01 µM: 104%
SF-539 [11]
  GI50: 0.335 µM
  TGI: 2.69 µM
  CC50: > 100 µM
A498
  growth at 0.01 µM: 80%
M14
  GI50: 0.291 µM
  LC50 (concentration killing 50% of cells): > 100 µM
  TGI: > 100 µM
SN12C [12]
  growth at 1 µM: 40%
TK-10
  growth at 1 µM: 55%
UO-31
  growth at 100 µM: 18%
MCF7
  GI50: 0.312 µM
  TGI: > 100 µM
  CC50: > 100 µM
T47D
  growth at 0.1 µM: 102%
